ChEMBL document CHEMBL1123340, “Synthesis and analgesic evaluation of 4-(2-heptyloxy)-7-[(Z)-(3-hydroxycyclohexyl)]indole: a caveat on indole-phenol bioisosterism” (1986)

Columns and labels:
Assay type in all cases: functional
Mus musculus [1] = test: Compound was tested at a dose of 20 mg/kg administered intraperitoneally for a pretreatment time of 20 min for analgesic activity using phenyl benzoquinone; details: route intraperitoneal
Procedure, shortened: (§1)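 Mouse phenylbenzoquinone (PBQ) writhing test. Test drug is given sc, ip or iv at the stated pretreatment time before PBQ injection. Mice are placed in individual observation boxes, and total writhes per group are counted over the following 15 min. Vehicle is emulphor/ethanol/saline (1:1:18), diluted from a 1:1 emulphor/ethanol stock, and vehicle-injected controls are run. Result is % inhibition of writhing versus vehicle controls.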

Mus musculus [2] = test: Compound was tested at a dose of 20 mg/kg administered intraperitoneally for a pretreatment time of 60 min; details: route intraperitoneal; procedure, shortened: as §1
Mus musculus [3] = test: Compound was tested at a dose of 20 mg/kg administered intravenously for a pretreatment time of 10 min; details: route intravenous; procedure, shortened: as §1
Mus musculus [4] = test: Compound was tested at a dose of 20 mg/kg administered subcutaneously for a pretreatment time of 15 min for analgesic activity using phenylbenzoquinone (PBQ); details: route subcutaneous; procedure, shortened: as §1
Mus musculus [5] = test: Compound was tested at a dose of 20 mg/kg administered subcutaneously for a pretreatment time of 60 min for analgesic activity using phenylbenzoquinone (PBQ); details: route subcutaneous; procedure, shortened: as §1
Mus musculus [6] = test: Inhibition of the Mouse PBQ Writhing at a dose of 20 mg/kg ip afer 20 min; details: route intraperitoneal; procedure, shortened: as §1
Mus musculus [7] = test: Inhibition of the Mouse PBQ Writhing at a dose of 20 mg/kg ip afer 60 min; details: 1 h, route intraperitoneal; procedure, shortened: as §1
Mus musculus [8] = test: Inhibition of the Mouse PBQ Writhing at a dose of 20 mg/kg iv afer 30 min; details: 0.5 h; procedure, shortened: as §1
Mus musculus [9] = test: Inhibition of the Mouse PBQ Writhing at a dose of 20 mg/kg sc after 120 min; details: 2 h, route subcutaneous; procedure, shortened: as §1
Mus musculus [10] = test: Inhibition of the Mouse PBQ Writhing at a dose of 20 mg/kg sc after 15 min; details: 0.25 h, route subcutaneous; procedure, shortened: as §1
Mus musculus [11] = test: Inhibition of the Mouse PBQ Writhing at a dose of 20 mg/kg sc after 60 min; details: 1 h, route subcutaneous; procedure, shortened: as §1
Mus musculus [12] = test: Inhibition of the Mouse PBQ Writhing at a dose of 20 mg/kg iv afer 10 min; procedure, shortened: as §1
Mus musculus [13] = test: Compound was tested at a dose of 20 mg/kg administered subcutaneously for a pretreatment time of 120 min for analgesic activity using phenylbenzoquinone (PBQ); details: route subcutaneous; procedure, shortened: as §1
Mus musculus [14] = test: Compound was tested at a dose of 5 mg/kg administered subcutaneously for a pretreatment time of 60 min for analgesic activity using phenylbenzoquinone (PBQ); details: route subcutaneous; procedure, shortened: as §1
Mus musculus [15] = test: Compound was tested at a dose of 10 mg/kg administered subcutaneously for a pretreatment time of 60 min for analgesic activity using phenylbenzoquinone (PBQ); details: route subcutaneous; procedure, shortened: as §1
Mus musculus [16] = test: Inhibition of the Mouse PBQ Writhing at a dose of 10 mg/kg sc after 60 min; details: 1 h, route subcutaneous; procedure, shortened: as §1
Mus musculus [17] = test: Inhibition of the Mouse PBQ Writhing at a dose of 5 mg/kg sc after 60 min; details: 1 h, route subcutaneous; procedure, shortened: as §1

SMILES | Analgesic activity (Mus musculus [1]) | Analgesic activity (Mus musculus [2]) | Analgesic activity (Mus musculus [3]) | Analgesic activity (Mus musculus [4]) | Analgesic activity (Mus musculus [5]) | inhibition in vivo at 20 mg/kg (Mus musculus [6]) | inhibition in vivo at 20 mg/kg (Mus musculus [7]) | inhibition in vivo at 20 mg/kg (Mus musculus [8]) | inhibition in vivo at 20 mg/kg (Mus musculus [9]) | inhibition in vivo at 20 mg/kg (Mus musculus [10]) | inhibition in vivo at 20 mg/kg (Mus musculus [11]) | inhibition in vivo at 20 mg/kg (Mus musculus [12]) | Analgesic activity (Mus musculus [13]) | Analgesic activity (Mus musculus [14]) | Analgesic activity (Mus musculus [15]) | inhibition in vivo at 10 mg/kg (Mus musculus [16]) | inhibition in vivo at 5 mg/kg (Mus musculus [17])
CCCCCC(C)Oc1ccc([C@H]2CCC[C@@H](O)C2)c2[nH]ccc12 (some centres undefined) | 24.4 | 29.2 | 24.8 | 16.7 | 27.2 | 10% | 0% | 0% | 0% | 21.6% | 0% | 20.3% | 32.4 | – | – | – | –
CCCCCC(C)Oc1ccc([C@H]2CCC[C@@H](O)C2)c(O)c1 (some centres undefined) | – | – | – | – | 2.9 | – | – | – | – | – | 91.4% | – | – | 23.8 | 15.3 | 54.5% | 29.2%
